Screens: PubChem BioAssay, several laboratories
LMPTP inh: LMPTP (human) inhibition | P24666 | recombinant LMPTP-A, OMFP fluorogenic substrate, fluorescence intensity | inhibition, % at 20 µM | 360,000 tested, 0.22% active | AID 651560;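 active = compounds that cut the enzyme signal by at least half of the control window in the single-dose screen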;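 note: plate controls were DMSO wells with enzyme plus substrate for no effect and substrate without enzyme for full effect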
Target sequence (P24666 whole entry, looked up): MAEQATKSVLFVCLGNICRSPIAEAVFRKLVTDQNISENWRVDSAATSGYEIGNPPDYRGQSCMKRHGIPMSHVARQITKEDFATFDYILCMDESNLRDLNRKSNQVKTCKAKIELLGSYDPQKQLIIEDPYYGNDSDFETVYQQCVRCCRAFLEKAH
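material = LMPTP-A | quantity = 0.625 nM enzyme | reagent = OMFP substrate, 400 µM final | buffer or medium = Bis-Tris pH 6.0, DTT, detergent | detection = endpoint fluorescence intensity from OMFP dephosphorylation | dosing = single 20 µM dose | read-out basis = % inhibition relative to no-enzyme and uninhibited control wells | control set = no-enzyme and uninhibited controls | timing = 50 min at room temperature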
rCAG binder: binds r(CAG) RNA repeats. r(CAG) RNA repeat, TO-PRO-1 dye displacement fluorescence. inhibition, % at 3 µM. 370,000 tested, 1.3% active. AID 651821;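 active = inhibition above the plate cutoff, the mean of all test compounds on that plate plus 3 SD, cut at about 35% in these data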;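 note: 0% = DMSO alone and 100% = 100 µM mitoxantrone as full dye displacement; higher means more dye released from RNA so lower well fluorescence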
Scp-1 inhibitor: Scp-1 (human) phosphatase inhibition | 340,000 tested, 0.88% active | inhibition, % at 20 µM | Recombinant Scp1, phosphopeptide, malachite green phosphate absorbance | AID 493091;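 active = inhibition above about 50% at 20 µM, limit read from the data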;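 note: plate controls were DMSO wells with enzyme for no effect and wells lacking enzyme for full effect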
Target sequence (Q9GZU7 76-261 limits assumed): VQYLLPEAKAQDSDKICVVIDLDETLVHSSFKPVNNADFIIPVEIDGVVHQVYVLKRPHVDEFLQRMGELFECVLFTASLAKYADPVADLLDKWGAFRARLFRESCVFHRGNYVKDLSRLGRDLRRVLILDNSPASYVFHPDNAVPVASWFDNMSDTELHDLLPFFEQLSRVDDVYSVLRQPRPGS
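Test system: SCP-1 phosphatase catalytic domain, residues 76-261 | Compound dosing: One concentration, 20 µM, with 1.0% DMSO | Schedule: 45 min room-temperature reaction, 5 min colour, 30 min stabiliser | Detection: Absorbance at 630 nm | Read-out basis: % inhibition of SCP-1 phosphate liberation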
NadD block: inhibitors of Staphylococcus aureus NadD | purified NadD enzyme, colorimetric absorbance read-out | inhibition, % at 20 µM | 360,000 tested, 0.78% active | AID 602399; in the data active = inhibition above about 26%
STEP inh: STEP (human) phosphatase inhibition. recombinant STEP, OMFP fluorogenic substrate, fluorescence. inhibition, % at 20 µM. 360,000 tested, 0.25% active. AID 588621;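 active = inhibition at 20 µM, scaled per plate between control wells, above about 37%, limit read from the data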;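 note: 0% = DMSO with enzyme and substrate and 100% = substrate only without enzyme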
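Measure: Control-normalized % inhibition with plate pattern correction | Test system: STEP phosphatase, cell-free reaction | Medium: pH 6.0 Bis-Tris with DTT and Tween 20 | Technique: Fluorescence, 480/540 nm | Times: Reaction 20 min, ambient temperature | Doses: Single compound dose of 20 µM, 1% DMSO final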
rCAG binder conf: r(CAG) RNA repeat binding, confirmation. shares compounds with rCAG binder. TO-PRO-1 dye displacement fluorescence. inhibition, % at 3 µM. 4,300 tested, 70% active. AID 652065;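 active = inhibition above a per-plate cutoff, the mean inhibition of sample wells plus 3 SD, cut at about 35% in these data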;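 note: loss of TO-PRO-1 fluorescence as compound displaces dye from 1x1 AA loop RNA; 0% = DMSO only wells and 100% = 100 µM mitoxantrone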
dCAG dye counter: counter-screen for rCAG RNA binders: DNA CAG dye complex inhibitors; AID 652068; 4,300 tested, 94% active; inhibition, % at 3 µM; d(CAG) DNA oligo TO-PRO-1 dye displacement, fluorescence; shares compounds with rCAG binder;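 active = inhibition above its plate's cutoff, the mean test-well inhibition plus 3 SD, cut at about 4.8% in these data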;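 note: 0% = DNA dye mix with DMSO and 100% = 100 µM mitoxantrone; hits displace the dye from DNA and so lower well fluorescence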
dCAG dye DR: DNA CAG dye complex inhibition, dose response counter-screen | IC50, µM | shares compounds with rCAG binder | DNA CAG/GTC duplex TO-PRO-1 dye displacement fluorescence | 250 tested, 20% active; in the data active = IC50 below about 10 µM
Active calls of the source: *; i = inactive; nt = no result shown. A selection: hits, their analogues and other compounds. The true share with any hit is near 2.6%.

SMILES	LMPTP inh	rCAG binder	Scp-1 inhibitor	NadD block	STEP inh	rCAG binder conf	dCAG dye counter	others
OC[C@H]1CC[C@@H]2O[C@H](CCc3ccc(-c4ccc(F)cc4)cc3)[C@H](n3cc(C4CC4)nn3)C[C@@H]2O1	nt	7.5	nt	nt	nt	nt	nt
O=C(NCC1CCCO1)c1ccc([N+](=O)[O-])s1 (centres undefined)	-0.3	35.7*	-2.8	-4.1	-1.8	1.0	1.1
NC1=[N+](Cc2ccccc2)C(Cc2ccccc2)C2C(=C3CCCCC3n3c(=O)n(-c4ccccc4)c(=O)n32)N1 (centres undefined)	nt	17.5	nt	nt	nt	nt	nt
C=CCN1[C@H](Cc2ccccc2)COc2cc(F)ccc2S1(=O)=O	nt	-2.7	nt	nt	nt	nt	nt
Cc1ccc([C@@H]2CC=C(C(=O)O)[C@H](c3ccccc3F)N2S(=O)(=O)c2ccccc2C)cc1	-0.7	51.4*	0.8	4.3	2.8	59.4*	23.7*
Cc1cccc2c1c1ccc3c(c1n2C)C(=O)C=CC3=O	21.8	39.5*	2.0	50.2*	4.8	19.8	12.6*
CCCCN(C)C(=O)CN1C(=O)C2CCCCN2C(=O)c2ccccc21 (centres undefined)	nt	3.6	nt	nt	nt	nt	nt
Cc1cccc(OCC(=O)Nc2cccc(C(=O)Nc3ccccc3C(=O)O)c2)c1	-0.5	71.0*	-4.6	-0.3	0.7	66.5*	28.8*
Nc1c(C(=O)N2CCN(c3ccccc3)CC2)nnn1Cc1ccc(Cl)cc1	nt	4.8	nt	nt	nt	nt	nt
Cc1ccc(S(=O)(=O)N2[C@@H](c3ccc(Cl)cc3)C(C(=O)O)=C[C@H]2C(C)(C)C)cc1	0.0	48.2*	-7.7	2.0	3.5	41.7*	11.0*
CCCOc1ccc(C(=O)NNC(=S)NC(=O)c2ccccc2[N+](=O)[O-])cc1	-1.5	35.8*	-9.9	8.9	6.0	20.4	7.0*
O=C1CC(c2ccc(O)c(O)c2)Oc2c1ccc(O)c2O (centres undefined)	59.6*	48.5*	52.8*	13.5	3.3	48.9*	21.0*
Cc1ccc([C@@H]2CC=C(C(=O)O)[C@H](c3cccc(F)c3)N2S(=O)(=O)c2ccccc2C)cc1	0.1	75.8*	-4.2	2.9	2.0	67.0*	28.3*
CC1(C(=O)NS(=O)(=O)c2cccc(F)c2)CCN1C(=O)C1(c2ccc(Cl)cc2)CCC1 (centres undefined)	-1.2	41.7*	nt	-5.1	0.9	31.3	6.7*
CNc1ccc(Br)cc(C(=O)/C=C/c2cccc(OC)c2)c1=O	16.6	36.0*	-2.2	14.4	8.1	37.1*	16.0*
Oc1c(Br)cc(Br)cc1/C=N/NC(=S)N[C@H]1CC2C=CC1C2 (some centres undefined)	4.0	74.0*	-9.5	29.7	0.6	65.7*	28.6*	dCAG dye DR=i
COc1ccc(S(=O)(=O)Nc2cc(SCC(=O)O)c(O)c3ccccc23)cc1	5.6	37.7*	2.0	3.9	10.5	48.5*	18.3*
O=C(Nc1nc(-c2cccc3ccccc23)cs1)c1ccc2c(c1)S(=O)(=O)c1ccccc1C2=O	-3.0	9.4	-2.0	28.6	6.2	nt	nt
Cc1ccc(NC(=O)CSc2nnc(-c3cccnc3)n2-c2ccc(C)cc2)cc1	-0.9	-1.0	0.8	4.1	-3.8	nt	nt
CC(C)(C)c1ccc(S(=O)(=O)NC(=O)C2(C)CCN2C(=O)C2(c3ccc(Cl)cc3)CC2)cc1 (centres undefined)	-0.8	70.5*	nt	9.1	2.0	59.4*	20.5*
CN=C(Nc1ccc2c(c1)OCO2)SC1CC(=O)N(c2ccccc2)C1=O (centres undefined)	0.4	-0.7	-0.1	3.8	-0.2	nt	nt
O=C(Cc1nnc(NC(=O)c2ccccc2)s1)N/N=C/c1ccco1	-1.3	71.4*	-2.6	0.8	1.4	5.5	5.7*
N=C1/C(=C\c2ccc(-c3cccc(Cl)c3)o2)C(=O)N=C2SC=C(c3ccccc3)N12	7.7	64.6*	-6.3	75.4*	6.3	65.9*	41.0*
COc1cccc(-c2csc(NC(=O)Nc3ccccc3)n2)c1	3.1	54.2*	-19.0	-7.0	-3.9	28.9	24.9*
COc1ccc2[nH]c(C)c(-c3csc(N)n3)c2c1	-0.9	37.0*	-1.2	1.9	1.5	14.8	10.7*
SMILES	LMPTP inh	rCAG binder	Scp-1 inhibitor	NadD block	STEP inh	rCAG binder conf	dCAG dye counter	others
O=C(CSc1nnc(-c2ccco2)c(-c2ccco2)n1)Nc1ccccc1	52.8*	60.1*	58.5*	14.6	17.8	28.1	14.9*
Cc1ccc(C)c(NC(=S)N(CCc2ccncc2)C(C)C)c1	2.4	3.0	-5.4	-3.1	-1.1	nt	nt
CC(C)(C)c1ccc(S(=O)(=O)NC(=O)C2(C)CCN2C(=O)Cc2cc(F)ccc2F)cc1 (centres undefined)	-2.1	38.3*	nt	-2.7	-0.8	29.7	5.6*
O=C(O)CC/C(=C\c1ccc(N2CCCC2)c([N+](=O)[O-])c1)c1nc2ccccc2s1	4.7	70.3*	-2.3	25.0	2.3	88.5*	52.9*
CCCc1cc(=O)[nH]c(SCC(=O)Nc2ccc(OC)c(S(=O)(=O)N3CCCCC3)c2)n1	0.8	23.9	-0.1	11.2	-0.8	nt	nt
O=S(=O)(O)c1cc(O)c(N=Nc2ccc(O)cc2O)c2ccccc12	49.7	65.5*	61.0*	9.6	10.2	94.0*	67.4*
CC(=O)Nc1ccc(S(=O)(=O)Nc2nc3ccccc3nc2N2CCc3ccccc3C2)cc1	2.5	49.5*	-11.1	13.3	-1.1	60.1*	24.6*
Fc1cccc(F)c1Cn1ccc2ccc(-c3ccc4ccn(Cc5c(F)cccc5F)c4c3)cc21	nt	4.0	nt	nt	nt	nt	nt
COc1ccc(CNC(=O)COC(=O)c2cc(-c3ccc(Cl)s3)nc3ccccc23)cc1	-1.2	2.9	-9.5	-0.8	1.1	nt	nt
O=C1/C(=C/c2ccco2)SC(=S)N1c1cccnc1	74.7*	64.7*	87.0*	22.3	78.8*	55.2*	25.6*
COc1ccc(CN2C(=O)COc3ccccc3C2c2nnnn2C2CCCCC2)cc1 (centres undefined)	nt	13.3	nt	nt	nt	nt	nt
N#Cc1c(-c2ccco2)nc(SCC(=O)Nc2cccc(Cl)c2)[nH]c1=O	2.3	72.1*	43.4	14.2	9.7	72.0*	27.3*	dCAG dye DR=i
Cc1ccc2[nH]c3c(c2c1)CCc1cn[nH]c1-3	0.4	46.9*	8.9	2.9	2.8	5.4	5.0*
COc1cccc(C(=O)/C=C/Nc2ccc(S(=O)(=O)Nc3cc(OC)nc(OC)n3)cc2)c1	1.8	45.3*	-2.8	8.3	6.3	54.3*	19.3*
O=C(COc1cccc2ccccc12)Nc1cc(Cl)ccc1C(=O)O	0.9	74.9*	-6.7	2.2	-0.4	70.4*	30.1*	dCAG dye DR=i
